According to ChEMBL document CHEMBL3616442, “Unconventional Knoevenagel-type indoles: Synthesis and cell-based studies for the identification of pro-apoptotic agents” (Eur J Med Chem, 2015):

Experiments:
[1] = system: MT4; assay: Antiproliferative activity against human MT4 cells after 96 hrs by MTT assay; type: functional, cell-based; conditions: MT4, 96 h
Method in brief: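 Exponentially growing MT-4 cells (CD4+ human T-cells carrying integrated HTLV-1 genome), seeded at 1×10^5 cells/mL in RPMI-1640 with 10% FCS and antibiotics. Serial dilutions of compound (DMSO stock 100 mM, diluted in medium), 37 °C, 5% CO₂, 96 h. Viability read by MTT. 50% inhibition versus untreated controls by linear regression. Mean ± SD of three independent determinations.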

[2] = Growth inhibition of human MOLT4 cells after 48 hrs by sulforhodamine B assay; type: functional; conditions: MOLT-4, 48 h
Method in brief: (§1)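 NCI 60-cell-line screen. Compounds tested at five 10-fold dilutions from 10^-4 to 10^-8 M. Cells exposed for the last 48 h of a 72 h incubation, growth estimated by sulforhodamine B protein assay. GI50 is the concentration giving 50% growth inhibition. Values beyond the tested range are expressed as greater or lesser than the extreme concentration.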

[3] = Growth inhibition of human RPMI8226 cells after 48 hrs by sulforhodamine B assay; type: functional; conditions: RPMI-8226, 48 h
[4] = system: SR; assay: Growth inhibition of human SR cells after 48 hrs by sulforhodamine B assay; type: functional
[5] = system: A549; assay: Growth inhibition of human A549 cells after 48 hrs by sulforhodamine B assay; type: functional; conditions: A549, 48 h; method in brief: as §1
[6] = Growth inhibition of human EKVX cells after 48 hrs by sulforhodamine B assay; type: functional; method in brief: as §1
[7] = system: HOP-62; assay: Growth inhibition of human HOP62 cells after 48 hrs by sulforhodamine B assay; type: functional; conditions: HOP-62, 48 h; method in brief: as §1
[8] = Growth inhibition of human HOP92 cells after 48 hrs by sulforhodamine B assay; type: functional; conditions: HOP-92, 48 h; method in brief: as §1
[9] = system: NCI-H226; assay: Growth inhibition of human NCI-H226 cells after 48 hrs by sulforhodamine B assay; type: functional; conditions: NCI-H226, 48 h; method in brief: as §1
[10] = system: NCI-H23; assay: Growth inhibition of human NCI-H23 cells after 48 hrs by sulforhodamine B assay; type: functional; conditions: NCI-H23, 48 h; method in brief: as §1
[11] = system: NCI-H322M; assay: Growth inhibition of human NCI-H322M cells after 48 hrs by sulforhodamine B assay; type: functional; method in brief: as §1
[12] = system: NCI-H460; assay: Growth inhibition of human NCI-H460 cells after 48 hrs by sulforhodamine B assay; type: functional; conditions: NCI-H460, 48 h; method in brief: as §1
[13] = system: NCI-H522; assay: Growth inhibition of human NCI-H522 cells after 48 hrs by sulforhodamine B assay; type: functional; conditions: NCI-H522, 48 h; method in brief: as §1
[14] = Growth inhibition of human COLO205 cells after 48 hrs by sulforhodamine B assay; type: functional; conditions: COLO 205, 48 h; method in brief: as §1
[15] = Growth inhibition of human HCC2998 cells after 48 hrs by sulforhodamine B assay; type: functional; conditions: HCC 2998, 48 h; method in brief: as §1
[16] = system: HCT-116; assay: Growth inhibition of human HCT116 cells after 48 hrs by sulforhodamine B assay; type: functional; conditions: HCT-116, 48 h; method in brief: as §1
[17] = system: HCT-15; assay: Growth inhibition of human HCT15 cells after 48 hrs by sulforhodamine B assay; type: functional; conditions: HCT-15, 48 h; method in brief: as §1
[18] = system: HT-29; assay: Growth inhibition of human HT-29 cells after 48 hrs by sulforhodamine B assay; type: functional; conditions: HT-29, 48 h; method in brief: as §1
[19] = system: KM12; assay: Growth inhibition of human KM12 cells after 48 hrs by sulforhodamine B assay; type: functional; conditions: KM12, 48 h; method in brief: as §1
[20] = system: SW-620; assay: Growth inhibition of human SW620 cells after 48 hrs by sulforhodamine B assay; type: functional; conditions: SW-620, 48 h
[21] = system: SF-268; assay: Growth inhibition of human SF268 cells after 48 hrs by sulforhodamine B assay; type: functional; conditions: SF-268, 48 h
[22] = Growth inhibition of human SF295 cells after 48 hrs by sulforhodamine B assay; type: functional; conditions: SF-295, 48 h
[23] = Growth inhibition of human SF539 cells after 48 hrs by sulforhodamine B assay; type: functional; conditions: SF-539, 48 h
[24] = system: SNB-19; assay: Growth inhibition of human SNB19 cells after 48 hrs by sulforhodamine B assay; type: functional; conditions: SNB-19, 48 h
[25] = system: SNB-75; assay: Growth inhibition of human SNB75 cells after 48 hrs by sulforhodamine B assay; type: functional; conditions: SNB-75, 48 h
[26] = system: U-251; assay: Growth inhibition of human U251 cells after 48 hrs by sulforhodamine B assay; type: functional; conditions: U-251, 48 h
[27] = Growth inhibition of human LOXIMVI cells after 48 hrs by sulforhodamine B assay; type: functional; conditions: LOX IMVI; method in brief: as §1
[28] = system: Malme-3M; assay: Growth inhibition of human MALME-3M cells after 48 hrs by sulforhodamine B assay; type: functional; method in brief: as §1
[29] = system: M14; assay: Growth inhibition of human M14 cells after 48 hrs by sulforhodamine B assay; type: functional; conditions: M14, 48 h; method in brief: as §1
[30] = system: MDA-MB-435; assay: Growth inhibition of human MDA-MB-435 cells after 48 hrs by sulforhodamine B assay; type: functional; conditions: MDA-MB-435, 48 h; method in brief: as §1
[31] = system: SK-MEL-2; assay: Growth inhibition of human SK-MEL-2 cells after 48 hrs by sulforhodamine B assay; type: functional; conditions: SK-MEL-2, 48 h
[32] = system: SK-MEL-28; assay: Growth inhibition of human SK-MEL-28 cells after 48 hrs by sulforhodamine B assay; type: functional; conditions: SK-MEL-28, 48 h
[33] = system: UACC-257; assay: Growth inhibition of human UACC257 cells after 48 hrs by sulforhodamine B assay; type: functional; conditions: UACC-257, 48 h
[34] = system: UACC-62; assay: Growth inhibition of human UACC62 cells after 48 hrs by sulforhodamine B assay; type: functional; conditions: UACC-62, 48 h
[35] = system: IGROV-1; assay: Growth inhibition of human IGROV1 cells after 48 hrs by sulforhodamine B assay; type: functional; conditions: IGROV-1, 48 h; method in brief: as §1
[36] = system: OVCAR-3; assay: Growth inhibition of human OVCAR3 cells after 48 hrs by sulforhodamine B assay; type: functional; conditions: OVCAR-3, 48 h; method in brief: as §1
[37] = system: OVCAR-4; assay: Growth inhibition of human OVCAR4 cells after 48 hrs by sulforhodamine B assay; type: functional; conditions: OVCAR-4, 48 h; method in brief: as §1
[38] = system: OVCAR-5; assay: Growth inhibition of human OVCAR5 cells after 48 hrs by sulforhodamine B assay; type: functional; conditions: OVCAR-5, 48 h
[39] = system: OVCAR-8; assay: Growth inhibition of human OVCAR8 cells after 48 hrs by sulforhodamine B assay; type: functional; conditions: OVCAR-8, 48 h
[40] = Growth inhibition of human NCI-ADR-RES cells after 48 hrs by sulforhodamine B assay; type: functional; method in brief: as §1
[41] = system: SK-OV-3; assay: Growth inhibition of human SKOV3 cells after 48 hrs by sulforhodamine B assay; type: functional; conditions: SK-OV-3, 48 h
[42] = system: 786-0; assay: Growth inhibition of human 786-0 cells after 48 hrs by sulforhodamine B assay; type: functional; conditions: 786-0, 48 h; method in brief: as §1
[43] = system: A498; assay: Growth inhibition of human A498 cells after 48 hrs by sulforhodamine B assay; type: functional; conditions: A498, 48 h; method in brief: as §1
[44] = system: ACHN; assay: Growth inhibition of human ACHN cells after 48 hrs by sulforhodamine B assay; type: functional; method in brief: as §1
[45] = system: CAKI-1; assay: Growth inhibition of human CAKI-1 cells after 48 hrs by sulforhodamine B assay; type: functional; conditions: CAKI-1, 48 h; method in brief: as §1
[46] = Growth inhibition of human RXF393 cells after 48 hrs by sulforhodamine B assay; type: functional; conditions: RXF 393, 48 h
[47] = system: SN12C; assay: Growth inhibition of human SN12C cells after 48 hrs by sulforhodamine B assay; type: functional
[48] = system: TK-10; assay: Growth inhibition of human TK10 cells after 48 hrs by sulforhodamine B assay; type: functional; conditions: TK-10, 48 h
[49] = system: UO-31; assay: Growth inhibition of human UO31 cells after 48 hrs by sulforhodamine B assay; type: functional; conditions: UO-31, 48 h
[50] = system: PC-3; assay: Growth inhibition of human PC3 cells after 48 hrs by sulforhodamine B assay; type: functional; conditions: PC-3, 48 h
[51] = system: DU-145; assay: Growth inhibition of human DU145 cells after 48 hrs by sulforhodamine B assay; type: functional; conditions: DU-145, 48 h; method in brief: as §1
[52] = system: MCF7; assay: Growth inhibition of human MCF7 cells after 48 hrs by sulforhodamine B assay; type: functional; conditions: MCF7, 48 h; method in brief: as §1
[53] = system: MDA-MB-231; assay: Growth inhibition of human MDA-MB-231 cells after 48 hrs by sulforhodamine B assay; type: functional; conditions: MDA-MB-231, 48 h; method in brief: as §1
[54] = Growth inhibition of human Hs 578T cells after 48 hrs by sulforhodamine B assay; type: functional; method in brief: as §1
[55] = Growth inhibition of human BT549 cells after 48 hrs by sulforhodamine B assay; type: functional; conditions: BT-549, 48 h; method in brief: as §1
[56] = system: T47D; assay: Growth inhibition of human T47D cells after 48 hrs by sulforhodamine B assay; type: functional
[57] = system: MDA-MB-468; assay: Growth inhibition of human MDA-MB-468 cells after 48 hrs by sulforhodamine B assay; type: functional; conditions: MDA-MB-468, 48 h; method in brief: as §1

- GI50 [5]: 4.9 µM
- GI50 [9]: 4.3 µM
- GI50 [10]: 4.8 µM
- GI50 [11]: 8.8 µM
- GI50 [12]: 3 µM
- GI50 [13]: 3.2 µM
- GI50 [16]: 3.8 µM
- GI50 [17]: 3.1 µM
- GI50 [18]: 5.2 µM
- GI50 [20]: 5.2 µM
- GI50 [26]: 3.4 µM
- GI50 [30]: 2.9 µM
- GI50 [31]: 10.6 µM
- GI50 [32]: 5.8 µM
- GI50 [36]: 2.7 µM
- GI50 [37]: 5.7 µM
- GI50 [38]: 17.4 µM
- GI50 [39]: 3.9 µM
- GI50 [41]: 9.3 µM
- GI50 [42]: 8.2 µM
- GI50 [44]: 5.5 µM
- GI50 [50]: 5.6 µM
- GI50 [51]: 2.9 µM
- GI50 [52]: 2.8 µM
- GI50 [53]: 2.7 µM
- GI50 [56]: 3.2 µM
- GI50 [57]: 6.3 µM
SMILES: COC(=O)/C(=C\c1c(C)[nH]c2ccccc12)S(=O)(=O)c1ccccc1
- EC50 [1]: 31 µM
- GI50 [2]: 1.9 µM
- GI50 [3]: 3.2 µM
- GI50 [4]: 1.1 µM
- GI50 [6]: 5 µM
- GI50 [7]: 7.7 µM
- GI50 [8]: 4.1 µM
- GI50 [14]: 7.5 µM
- GI50 [15]: 4.9 µM
- GI50 [19]: 2.4 µM
- GI50 [21]: 3.3 µM
- GI50 [22]: 3.1 µM
- GI50 [23]: 3.4 µM
- GI50 [24]: 7.6 µM
- GI50 [25]: 3.1 µM
- GI50 [27]: 2 µM
- GI50 [28]: 7.3 µM
- GI50 [29]: 4.4 µM
- GI50 [33]: 7 µM
- GI50 [34]: 2.8 µM
- GI50 [35]: 1.5 µM
- GI50 [40]: 4.2 µM
- GI50 [43]: 5.5 µM
- GI50 [45]: 3.3 µM
- GI50 [46]: 3.6 µM
- GI50 [47]: 2.6 µM
- GI50 [48]: 8.1 µM
- GI50 [49]: 4.4 µM
- GI50 [54]: 2.9 µM
- GI50 [55]: 5.4 µM
